Test results taken from ChEMBL document CHEMBL2407050, “Wilsonols A-L, megastigmane sesquiterpenoids from the leaves of Cinnamomum wilsonii” (J Nat Prod, 2013).
Active and inactive are the calls of the source.

How the values were obtained:
[1] = test system: T-cell; assay: Inhibition of ConA-induced mouse T lymphocytes proliferation after 48 hrs by CCK-8 assay; assay type: functional
Procedure, shortened: (§1)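 Murine splenocytes, 2.5 × 10⁶ per well, co-treated with compounds at various concentrations plus ConA (5 μg/mL, T-cell stimulus) or LPS (B-cell stimulus). Cultured 48 h at 37 °C, 5% CO₂; CCK-8 added for the last 4 h, A450 read against a 600 nm reference. Triplicate means; change expressed relative to the stimulated positive control. >10% inhibition counted as active.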

[2] = test system: MCF7; assay: Cytotoxicity against human MCF7 cells after 48 hrs by MTS assay; assay type: functional, cell-based; details: MCF7, 48 h
Procedure, shortened: (§2)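 Cells grown in DMEM or RPMI-1640 with 10% FBS at 37 °C under 5% CO₂. Adherent cells plated 12 h before dosing; suspension cells plated at dosing, initial density 1 × 10⁵ cells/mL. MTS (5 mg/mL stock) added for 4 h at 37 °C, then SDS lysis and OD at 595 nm. IC50 by Reed–Muench.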

[3] = test system: SW480; assay: Cytotoxicity against human SW480 cells after 48 hrs by MTS assay; assay type: functional, cell-based; details: SW480, 48 h; procedure, shortened: as §2
[4] = Cytotoxicity against mouse T lymphocytes after 48 hrs by CCK-8 assay; details: t-cell
Procedure, shortened: (§3)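 Splenocyte toxicity run without ConA or LPS at 5 × 10⁶ cells/200 μL/well. Cultured 48 h at 37 °C, 5% CO₂ with CCK-8 during the final 4 h; A450 read against a 600 nm reference. Viability (%) = compound OD450 / […] OD450 × 100.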

[5] = test system: HL-60; assay: Cytotoxicity against human HL60 cells after 48 hrs by MTS assay; assay type: functional, cell-based; details: HL-60, 48 h; procedure, shortened: as §2
[6] = test system: A549; assay: Cytotoxicity against human A549 cells after 48 hrs by MTS assay; assay type: functional, cell-based; details: A549, 48 h; procedure, shortened: as §2
[7] = Cytotoxicity against mouse B lymphocytes after 48 hrs by CCK-8 assay; details: b-cell; procedure, shortened: as §3
[8] = test system: B-cell; assay: Inhibition of LPS-induced mouse B lymphocytes proliferation after 48 hrs by CCK-8 assay; assay type: functional; procedure, shortened: as §1
[9] = test system: SMMC-7721; assay: Cytotoxicity against human SMMC7721 cells after 48 hrs by MTS assay; assay type: functional, cell-based; details: SMMC-7721, 48 h; procedure, shortened: as §2
[10] = test system: A549; assay: Selectivity index, ratio of IC50 for human BEAS2B cells to IC50 for human A549 cells; assay type: functional
Procedure, shortened: (§4)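 Ratio of the Beas-2B IC50 to the IC50 for each cancer line. Both IC50s come from the 48 h MTS viability assay with Reed–Muench calculation.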

[11] = Selectivity index, ratio of IC50 for human BEAS2B cells to IC50 for human SW480 cells; assay type: functional; procedure, shortened: as §4
[12] = Cytotoxicity against human BEAS2B cells after 48 hrs by MTS assay; assay type: cell-based; details: beas-2b; procedure, shortened: as §2
[13] = test system: SMMC-7721; assay: Selectivity index, ratio of IC50 for human BEAS2B cells to IC50 for human SMMC7721 cells; assay type: functional; procedure, shortened: as §4
[14] = test system: MCF7; assay: Selectivity index, ratio of IC50 for human BEAS2B cells to IC50 for human MCF7 cells; assay type: functional; procedure, shortened: as §4
[15] = Selectivity index, ratio of IC50 for human BEAS2B cells to IC50 for human HL60 cells; assay type: functional; procedure, shortened: as §4

C[C@@H](O)/C=C/[C@@]1(O)[C@@H](C)C[C@H](O)CC1(C)C
active: inhibition [1] | inhibition [8]
> 10 µM: IC50 [2] | IC50 [3] | IC50 [5] | IC50 [6] | IC50 [9]
Non-toxic: Activity [4] | Activity [7]

CC1=C(CC[C@@H](C)O)C(C)(C)C[C@H](O)[C@@H]1O
> 10 µM: IC50 [2] | IC50 [3] | IC50 [5] | IC50 [6] | IC50 [9]
Non-toxic: Activity [4] | Activity [7]
active: inhibition [8]

C[C@@H](O)/C=C/[C@H]1C(CO)=CC(=O)CC1(C)C
> 10 µM: IC50 [2] | IC50 [3] | IC50 [5] | IC50 [6] | IC50 [9]

C[C@H](O)CCC1=C(CO)C[C@@H](O)CC1(C)C
> 10 µM: IC50 [2] | IC50 [3] | IC50 [5] | IC50 [6] | IC50 [9]
Non-toxic: Activity [4] | Activity [7]
active: inhibition [1] | inhibition [8]

C[C@H](O)/C=C/[C@@]1(O)[C@H](C)[C@H](O)[C@@H](O)CC1(C)C [WILSONOL A]
Non-toxic: Activity [4] | Activity [7]
> 10 µM: IC50 [2] | IC50 [3] | IC50 [5] | IC50 [6] | IC50 [9]
active: inhibition [1]

C[C@@H](O)/C=C/[C@@]1(O)C(C)(C)C[C@H](O)[C@@H](O)[C@@]1(C)O [WILSONOL H]
> 10 µM: IC50 [2] | IC50 [3] | IC50 [5] | IC50 [6] | IC50 [9]

C[C@@H]1[C@H](O)[C@@H](O)CC(C)(C)[C@@]1(O)/C=C/[C@@H](C)O [WILSONOL B]
active: inhibition [1]
> 10 µM: IC50 [2] | IC50 [3] | IC50 [5] | IC50 [6] | IC50 [9]
Non-toxic: Activity [4] | Activity [7]

COC(=O)/C=C(C)\C=C\[C@@]1(O)C(C)=CC(=O)CC1(C)C
> 10 µM: IC50 [2] | IC50 [3] | IC50 [5] | IC50 [6] | IC50 [9]
inactive: inhibition [1] | inhibition [8]
Non-toxic: Activity [4] | Activity [7]

C[C@@H]1[C@H](O)[C@@H](O)CC(C)(C)[C@H]1/C=C/[C@H](C)O
> 10 µM: IC50 [2] | IC50 [3] | IC50 [5] | IC50 [6] | IC50 [9]
Non-toxic: Activity [4] | Activity [7]

CC(O)/C=C/[C@H]1[C@H](C)[C@H](O)[C@@H](O)CC1(C)C (mixture of isomers) [WILSONOL E]
> 10 µM: IC50 [2] | IC50 [3] | IC50 [5] | IC50 [6] | IC50 [9]

CC(=O)/C=C/[C@@]1(O)[C@H](C)[C@H](O[C@@H]2O[C@H](CO)[C@@H](O)[C@H](O)[C@H]2O)[C@@H](O)CC1(C)C
Non-toxic: Activity [4] | Activity [7]
> 10 µM: IC50 [2] | IC50 [3] | IC50 [5] | IC50 [6] | IC50 [9]

C[C@@H]1C[C@H](O)CC(C)(C)[C@]1(O)CC[C@@H](C)O [WILSONOL F]
> 10 µM: IC50 [2] | IC50 [3] | IC50 [5] | IC50 [6] | IC50 [9]
Non-toxic: Activity [4] | Activity [7]

C[C@@H](O)/C=C/[C@@H]1C(C)(C)[C@H](O)C[C@@H](O)[C@]1(C)O
> 10 µM: IC50 [2] | IC50 [3] | IC50 [5] | IC50 [6] | IC50 [9]

CC1=C(CC[C@H](C)O)C(C)(C)C[C@H](O[C@@H]2O[C@H](CO)[C@@H](O)[C@H](O)[C@H]2O)C1
3.1 µM: IC50 [9]
5 µM: IC50 [5]
Non-toxic: Activity [12] | Activity [4] | Activity [7]
2.5 µM: IC50 [6]
>16: Ratio IC50 [10] | Ratio IC50 [11] | Ratio IC50 [13] | Ratio IC50 [14] | Ratio IC50 [15]
12 µM: IC50 [3]
3.4 µM: IC50 [2]

CC(=O)/C=C/[C@@]1(O)[C@H](C)[C@H](O)[C@@H](O)CC1(C)C [WILSONOL C]
> 10 µM: IC50 [2] | IC50 [3] | IC50 [5] | IC50 [6] | IC50 [9]
Non-toxic: Activity [4] | Activity [7]

C[C@@H](O)/C=C/[C@H]1[C@H](CO)C[C@H](O)CC1(C)C
Non-toxic: Activity [4] | Activity [7]
> 10 µM: IC50 [2] | IC50 [3] | IC50 [5] | IC50 [6] | IC50 [9]
